Bioassay records from PubChem.
This is a sample that favours compounds with a hit; in the whole collection about 2.6% have one here.
IMP-1 inh: IMP-1 metallo-beta-lactamase inhibitors, primary screen, biochemical, epi-absorbance readout, Pseudomonas aeruginosa enzyme. 290,000 tested, 0.45% active. purified IMP-1, nitrocefin hydrolysis, epi-absorbance fluorescence. AID 1556, 2009. metallo-beta-lactamase IMP-1 (Pseudomonas aeruginosa). inhibition, % at 5.6 µM;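 active = inhibition above the mean plus 3 SD of all compounds in the same screening run, cut at about 4.5% in these data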;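 also: 0% = IMP-1 with DMSO and 100% = DMSO wells lacking enzyme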
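assay system = purified recombinant IMP-1 metallo-beta-lactamase enzyme | schedule = 15 min preincubation plus 25 min reaction at 25 °C | signal = Epi-absorbance fluorescence, 480 nm excitation, 530 nm emission | read-out basis = percent inhibition from optical density relative to buffer-blank wells | controls = IMP-1 with DMSO as 0%, enzyme-free DMSO as 100%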
ARFGAP1 inhibitor: inhibitors of rat ARFGAP1 GAP activity, primary screen, biochemical, fluorescence polarization, GDP tracer; ADP-ribosylation factor GTPase-activating protein 1 (Rattus norvegicus), Q62848; inhibition, % at 16.5 µM; Arfgap1-stimulated ARF1 GTP hydrolysis, GDP FP detection; 360,000 tested, 0.26% active; AID 651572, 2012;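 active = inhibition above a per-plate limit, mean inhibition of low control wells plus 3 SD, cut at about 25% in these data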;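 also: 0% = DMSO wells with enzyme and 100% = wells lacking Arfgap1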
Target sequence (Q62848 1-136 limits assumed): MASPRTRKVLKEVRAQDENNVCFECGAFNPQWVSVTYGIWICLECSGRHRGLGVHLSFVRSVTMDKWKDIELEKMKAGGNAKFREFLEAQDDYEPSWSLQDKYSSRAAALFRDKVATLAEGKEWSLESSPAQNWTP
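material = rat Arfgap1 catalytic domain, aa 1-136 | also added = human ARF1(Δ1-17)-GTP substrate | compound dosing = one concentration, 16.5 µM, DMSO 1.26% | times = GTP hydrolysis reaction 2 h at 25 °C | measured by = FP, GDP Alexa 633 tracer displaced from anti-GDP antibody, 620/688 nm | evaluation = percent inhibition of Arfgap1-stimulated GTP hydrolysis | replication = single well per compound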
VIM-2 inh: VIM-2 metallo-beta-lactamase inhibitors, primary screen, biochemical, epi-absorbance readout, Pseudomonas aeruginosa enzyme. purified VIM-2, nitrocefin hydrolysis, epi-absorbance fluorescence. AID 1527, 2009. 290,000 tested, 0.89% active. inhibition, % at 5.6 µM;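 active = inhibition above the mean of all tested compounds plus 3 SD, cutoff set per screening run, cut at about 7.5% in these data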;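 also: red hydrolysis product quenches plate fluorescence so inhibitors raise well fluorescence; 0% = enzyme with DMSO and 100% = DMSO without enzyme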
Calb FLC: C. albicans growth inhibition with fluconazole, primary screen, CaCi-2 strain, Alamar Blue fluorescence; C. albicans CaCi-2 + fluconazole, 48 h; growth inhibition, % (no concentration beside the values); 300,000 tested, 0.57% active; AID 1979, 2009;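 active = growth inhibition above about 58% in most replicates, limit read from the data, passing the limit was not always enough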;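 also: all wells also contain fluconazole at 8 µg/ml as a sub-toxic cotreatment; 0% = median of DMSO wells and 100% = median of geldanamycin control wells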
PHOSPHO1 inh: PubChem AID 1565 | 290,000 tested, 1.1% active | Phosphoethanolamine/phosphocholine phosphatase (Homo sapiens), Q8TCT1 | inhibition, % at 13.3 µM | recombinant PHOSPHO1, absorbance phosphatase assay; in the data active = inhibition above about 60%
Target sequence (Q8TCT1 whole entry, looked up): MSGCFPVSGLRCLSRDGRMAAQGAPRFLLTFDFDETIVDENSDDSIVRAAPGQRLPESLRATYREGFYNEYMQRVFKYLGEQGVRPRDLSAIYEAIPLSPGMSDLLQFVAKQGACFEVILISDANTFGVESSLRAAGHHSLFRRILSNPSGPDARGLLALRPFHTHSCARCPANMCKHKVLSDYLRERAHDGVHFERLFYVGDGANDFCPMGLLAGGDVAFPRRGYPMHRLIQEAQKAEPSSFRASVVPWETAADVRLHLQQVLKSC
ASAP1 inh: inhibitors of human ASAP1 ArfGAP activity, primary screen, biochemical, fluorescence polarization | ASAP1-stimulated ARF1 GTP hydrolysis, GDP FP detection | 360,000 tested, 0.19% active | Arf-GAP with SH3 domain, ANK repeat and PH domain-containing protein 1 (Homo sapiens), … | inhibition, % at 16.5 µM; in the data active = inhibition above about 25%;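 also: 0% = vehicle with enzyme and substrate and 100% = no enzyme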
* = called active by the depositor; ? = inconclusive; · = not tested or not shown; ! = not confirmed by another sample.

SMILES	IMP-1 inh	ARFGAP1 inhibitor	VIM-2 inh	Calb FLC	PHOSPHO1 inh	ASAP1 inh
CCn1c(C)c(C(C)=O)c(N2CCN(c3ccc(F)cc3)CC2)nc1=S	-3	8	-2	2	102*	6
CCCCNc1ccc2c(c1)OC[C@H](C)NS2(=O)=O	·	2	·	·	·	-13
COc1ccc(-c2nnc3sc(-c4ccco4)nn23)cc1OC	-5	-7	2	-4	-23	3
CC(=O)C1=C(C)NC(SCC(N)=O)=C(C#N)C1C (stereo unspecified)	-4	11	-2	0	88*	12
S=c1[nH]nc(Cc2ccccc2)n1Cc1ccco1	-1	-3	1	-2	25	-3
COC(=O)c1ccc(NC(=S)Nc2ccc3ccccc3c2)cc1	5.2*	-7	2	-4	-34	-5
COc1cc2[nH]c(=O)n(C3CCCCC3)c(=O)c2cc1OC	-3	13	-1	-5	-4	-15
COc1ccc(-n2c(-c3ccc(Cl)cc3)c[n+]3c2CCCCC3)cc1	-1	4	-1	8	-35	1
CC1(C(=O)Nc2ccc(Cl)c(Cl)c2)CCN1C(=O)CCC1CCCC1 (stereo unspecified)	·	-18	·	·	·	0
CC[C@H](C)[C@@H](CN[C@H](CCCCNC)CNC)NCC1CCCC1	-3	2	12*	1	-7	-1
COc1cccc(CNC(=O)[C@H]2CCCN2C(=O)[C@H]2CCCN2C(=O)c2ccc(Cl)cc2)c1	·	-1	·	·	·	4
Cc1ccc(O)c(CNc2nccs2)c1	-1	-8	-1	-10	-11	2
CN(C)C(=O)N1CCc2ccc([N+](=O)[O-])cc21	·	-3	·	·	·	14
COc1ccc(-c2nc3ccccc3c(=O)[nH]2)cc1	-3	3	-1	-10	24	-4
CC(=O)c1cccc(Nc2cc(C)nc3c(C)cc(C)cc23)c1	-3	-2	10*	-20	-10	16
COC(=O)[C@]12C[C@H](CC(=O)NCc3cccc(C(F)(F)F)c3)C(=O)N(CCC3=CCCCC3)C1=C[C@H](C(C)(C)C)O[C@@H]2C	·	-1	·	·	·	3
O=c1cnnc(N/N=C/c2ccccn2)[nH]1	-4	-7	-3	95*	-6	-1
Cc1ccc(S(=O)(=O)/N=C2/NC(=O)/C(=C\c3cc(Br)cc(Br)c3O)S2)cc1	1	·	0	123*	3	·
O=C(NCCCn1ccnc1)c1cc(-c2ccncc2)nc2ccccc12	-1	-1	11*	-2	32	2
N#CC1=C2SCN(c3ccccc3)CN2C(=O)CC1c1cccs1 (stereo unspecified)	1	3	1	41	81*	2
CCOC(=O)c1sc(NC(=O)c2cc(-c3ccccc3C)nc3ccccc23)c(C#N)c1C	-1	-5	0	?	65*	-3
Cc1cc(N2CCN(C(=O)OC(C)(C)C)C[C@@H]2C)ccc1N1CCN(Cc2ccccc2)[C@H](C)C1	·	-3	·	·	·	10
C=CCn1c2ccccc2c2nnc(SCC(N)=O)nc21	-2	10	8.9*	-8	33	13
Cc1ccc(S(=O)(=O)N2C[C@H]3C(=O)C[C@@H](c4ccccc4)N(S(=O)(=O)c4ccc(C)cc4)[C@H]3C[C@H]2c2ccccc2F)cc1	·	1	·	·	·	-13
Cc1ccc2cc(COC(=O)c3ccncc3)c(=O)[nH]c2c1	-4	-6	4	9	86*	5
SMILES	IMP-1 inh	ARFGAP1 inhibitor	VIM-2 inh	Calb FLC	PHOSPHO1 inh	ASAP1 inh
CCOC(=O)Cc1csc(NC(=O)CSc2nnc(-c3ccncc3)o2)n1	-3	-4	-1	106*	54	-1
Nc1ccn([C@@H]2O[C@H](C(=O)N[C@H](Cc3ccccc3)C(=O)N3CCN(CCO)CC3)[C@@H](O)[C@H]2O)c(=O)n1	·	-1	·	·	·	6
C=CCOC(=O)C1=C(C)NC(SCC(=O)NC(=O)OCC)=C(C#N)C1c1cccnc1 (stereo unspecified)	-3	-10	-1	99*	78*	-2
CC(=O)C1=C(C)NC(SCC(=O)c2ccc(Cl)cc2)=C(C#N)C1CC(C)C (stereo unspecified)	-4	2	-4	24	87*	-7
CC(=O)c1c(C)[nH]c(C(=O)CSc2nnc(-c3ccccc3)o2)c1C	-3	1	-1	5	46	1
Cn1c(N/N=C/c2c[nH]c3ccccc23)nc2ccccc21	-3	18	-4	84*	38	16
COc1ccc(CN(C)C(=O)/C=C/[C@H]2O[C@@H](n3cnc4c(N)ncnc43)[C@H](O)[C@@H]2O)cc1OC	·	-15	·	·	·	-8
O=C(C1CCCN(Cc2ccccc2F)C1)N1CCCC1 (stereo unspecified)	-2	-9	-2	-5	19	-2
Cn1c(N)c(C(=O)Nc2ccccc2F)sc1=S	-1	4	-3	0	28	-3
O=C(Nc1ccc2c(c1)OCCO2)C1c2ccccc2OCC(=O)N1CCc1ccccc1 (stereo unspecified)	·	10	·	·	·	14
CCCCCCCCN1C(=O)[C@@H](CC(=O)NCCCOCCCC)C[C@@]2(C(=O)OC)C1=C[C@H](C(C)(C)C)O[C@@H]2C	·	3	·	·	·	3
CCN(CC)c1ccc(C(=C2C=CC(=[N+](CC)CC)C=C2)c2ccccc2)cc1	·	16	·	·	·	0
Nc1nc2c(ncn2[C@@H]2O[C@H](C(=O)NCCCN3CCCC3=O)[C@@H](O)[C@H]2O)c(=O)[nH]1	·	2	·	·	·	3
Cc1ccc(C(=O)NC(=S)N2CC(C)OC(C)C2)cc1[N+](=O)[O-] (stereo unspecified)	-2	·	-1	10	90*	·
CCCOc1ccc(C(=O)NNC(=S)NC(=O)c2cccs2)cc1	-3	3	-4	93*	2	-11
CCCN1CCCCC(NC(=O)c2ccc(C)cc2C)C1=O (stereo unspecified)	·	2	·	·	·	-5
CC(=O)NCCNc1nc2cc(-c3cccc(Cl)c3)sc2c(=O)n1C	·	1	·	·	·	10
COC(=O)[C@]12C[C@H](CC(=O)NCc3ccc(OC)c(OC)c3)C(=O)N(CCc3ccc(OC)c(OC)c3)C1=C[C@H](C(C)(C)C)O[C@@H]2C	·	4	·	·	·	13
CCC1CCCCN1CCCNC(=O)c1cc2c(=O)[nH]c3ccccc3c2n1C (stereo unspecified)	-2	6	8.9*	5	-16	0
Cn1c(SCC(=O)N2CCOCC2)nnc1-c1cccc(NC(=O)c2ccccc2)c1	-1	-1	-1	-7	92*	0
O=Cc1cc2ccccc2nc1SCc1ccc(Cl)c(Cl)c1	4.7*	1	-1	-7	22	-2
